Data from ChEMBL document CHEMBL1132602, “Identification of novel classes of protein kinase inhibitors using combinatorial peptide chemistry based on functional genomics knowledge” (J Med Chem, 1999).
Starred links: 1 amine or outer side, 2 acyl side, 3 side chain; linkers in the order of their positions; H or OH if unused. Non-standard residues stand in square brackets, D forms with d. Residues, ends and D or L forms follow the SMILES beside them. X1 = O=C(C1CCC(N[*:1])CC1)[*:2]

Key:
CaM kinase II = CaM kinase II (Homo sapiens, UniProt Q13557+Q13555+Q13554+Q9UQM7); assay: Inhibitory activity against CaMPKII (Calcium/calmodulin-dependent protein kinase type II); format: protein assay
[1] = target: Myosin light chain kinase, smooth muscle (Gallus gallus, UniProt P11799); assay: Inhibitory activity against MLCK (smooth muscle myosin light chain kinase)
[2] = Ratio of the inhibitory concentrations against CaMPKII and MLCK. IC50 (CaMPKII ) / IC50 (MLCK).
Outline: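 Ratio of IC50 values from the two radiometric assays, both with 0.2 mM [γ-32P]ATP and 20 μM peptide substrate. CaMPKII was activated with 30 μM CaM and 2 mM CaCl2 and run 8 min. Chicken gizzard MLCK was activated with 1 μM CaM and 5 μM CaCl2 and run 20 min. Both at 25 °C, IC50 from 15–85% activity regression.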

Chain of Myosin light chain kinase, smooth muscle (P11799 whole entry): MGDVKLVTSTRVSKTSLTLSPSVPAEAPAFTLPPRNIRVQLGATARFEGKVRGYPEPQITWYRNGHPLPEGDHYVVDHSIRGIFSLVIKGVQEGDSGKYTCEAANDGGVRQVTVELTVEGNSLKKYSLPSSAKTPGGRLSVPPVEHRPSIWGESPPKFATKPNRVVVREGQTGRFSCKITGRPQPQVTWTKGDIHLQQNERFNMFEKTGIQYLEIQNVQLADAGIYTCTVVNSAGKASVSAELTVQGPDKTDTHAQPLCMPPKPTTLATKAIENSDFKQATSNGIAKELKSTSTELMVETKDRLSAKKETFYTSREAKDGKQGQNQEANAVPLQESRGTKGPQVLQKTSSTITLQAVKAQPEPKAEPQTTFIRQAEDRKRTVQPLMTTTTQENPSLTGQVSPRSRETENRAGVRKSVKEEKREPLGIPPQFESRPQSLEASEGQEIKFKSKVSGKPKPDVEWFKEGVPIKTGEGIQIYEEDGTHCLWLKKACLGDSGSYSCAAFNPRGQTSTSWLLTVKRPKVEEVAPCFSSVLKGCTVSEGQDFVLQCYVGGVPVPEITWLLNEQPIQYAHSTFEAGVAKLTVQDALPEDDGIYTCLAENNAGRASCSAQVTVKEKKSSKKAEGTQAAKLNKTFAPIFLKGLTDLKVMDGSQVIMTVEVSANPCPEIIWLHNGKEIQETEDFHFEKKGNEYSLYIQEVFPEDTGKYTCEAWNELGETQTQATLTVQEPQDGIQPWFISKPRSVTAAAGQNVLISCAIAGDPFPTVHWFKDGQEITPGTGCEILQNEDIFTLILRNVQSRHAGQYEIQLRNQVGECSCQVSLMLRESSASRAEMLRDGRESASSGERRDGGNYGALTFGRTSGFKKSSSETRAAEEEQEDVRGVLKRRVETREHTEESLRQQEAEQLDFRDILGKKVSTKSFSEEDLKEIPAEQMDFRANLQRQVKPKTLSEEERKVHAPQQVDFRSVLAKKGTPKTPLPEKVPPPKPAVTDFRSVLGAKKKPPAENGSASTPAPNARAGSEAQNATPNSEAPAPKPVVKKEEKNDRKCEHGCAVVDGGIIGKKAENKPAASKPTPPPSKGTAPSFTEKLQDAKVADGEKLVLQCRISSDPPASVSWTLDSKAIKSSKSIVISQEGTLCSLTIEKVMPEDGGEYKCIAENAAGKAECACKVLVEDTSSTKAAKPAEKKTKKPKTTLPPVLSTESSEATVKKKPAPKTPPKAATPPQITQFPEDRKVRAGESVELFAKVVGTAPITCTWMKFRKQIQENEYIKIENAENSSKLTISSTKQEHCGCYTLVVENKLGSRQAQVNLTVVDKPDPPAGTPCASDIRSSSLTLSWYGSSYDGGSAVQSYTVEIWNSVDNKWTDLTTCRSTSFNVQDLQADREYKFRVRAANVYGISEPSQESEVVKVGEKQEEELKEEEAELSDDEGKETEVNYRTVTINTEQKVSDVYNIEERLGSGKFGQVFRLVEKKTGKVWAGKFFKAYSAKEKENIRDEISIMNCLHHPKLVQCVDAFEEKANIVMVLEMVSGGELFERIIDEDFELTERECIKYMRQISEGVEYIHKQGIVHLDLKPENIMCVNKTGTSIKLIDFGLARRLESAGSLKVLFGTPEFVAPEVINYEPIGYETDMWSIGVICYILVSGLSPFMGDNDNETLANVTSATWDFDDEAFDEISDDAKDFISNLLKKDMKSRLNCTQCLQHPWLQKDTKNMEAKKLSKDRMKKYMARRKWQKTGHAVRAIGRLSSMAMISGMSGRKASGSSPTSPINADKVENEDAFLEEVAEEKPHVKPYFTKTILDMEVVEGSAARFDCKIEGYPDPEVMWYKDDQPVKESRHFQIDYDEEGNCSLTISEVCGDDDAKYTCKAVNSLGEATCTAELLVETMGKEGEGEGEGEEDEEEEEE

In the case of H-RKKYKERRK-NH2, the IC50 (CaM kinase II) is reported as > 200000 nM, the IC50 [1] is reported as 870 nM and the Ratio [2] is reported as > 230.
An IC50 (CaM kinase II) of 57400 nM and an IC50 [1] of 160 nM were found for `CC[C@H](C)[C@H](NC(=O)[C@H](CCCCN)NC(=O)[C@H](Cc1ccc(O)cc1)NC(=O)[C@H](CCCCN)NC(=O)[C@H](CCCCN)NC(=O)[C@@H](N)CCCNC(=N)N)C(=O)N[C@@H](CCCNC(=N)N)C(=O)N[C@@H](CCCNC(=N)N)C(=O)N[C@@H](CCCCN)C(N)=O` in this work.
With `NCCCC[C@H](NC(=O)[C@H](CCCN=C(N)N)NC(=O)[C@H](CCCN=C(N)N)NC(=O)[C@H](Cc1ccc(O)cc1)NC(=O)[C@H](CCCCN)NC(=O)C1CCC(NC(=O)[C@H](CCCCN)NC(=O)[C@H](CCCCN)NC(=O)[C@@H](N)CCCN=C(N)N)CC1)C(N)=O` (stereo not given in full) (H-RKK[X1]KYRRK-NH2) the IC50 (CaM kinase II) was > 200000 nM, the IC50 [1] was 1040 nM and the Ratio [2] was > 192.
In the case of `C[C@H](O)[C@H](NC(=O)[C@H](CCCCN)NC(=O)[C@H](Cc1ccc(O)cc1)NC(=O)[C@H](CCCCN)NC(=O)[C@H](CCCCN)NC(=O)[C@@H](N)CCCN=C(N)N)C(=O)N[C@@H](CCCN=C(N)N)C(=O)N[C@@H](CCCN=C(N)N)C(=O)N[C@@H](CCCCN)C(N)=O`, the Ratio [2] is reported as > 274.
With H-RKKYKYRRK-NH2 the IC50 (CaM kinase II) was > 200000 nM, the IC50 [1] was 50 nM and the Ratio [2] was > 4000.
With `NCCCC[C@H](NC(=O)[C@H](CCCN=C(N)N)NC(=O)[C@H](CCCN=C(N)N)NC(=O)[C@H](Cc1ccc(O)cc1)NC(=O)C1CCC(NC(=O)[C@H](Cc2ccc(O)cc2)NC(=O)[C@H](CCCCN)NC(=O)[C@H](CCCCN)NC(=O)[C@@H](N)CCCN=C(N)N)CC1)C(N)=O` (stereo not given in full) (H-RKKY[X1]YRRK-NH2) the IC50 (CaM kinase II) was > 200000 nM, the IC50 [1] was 40 nM and the Ratio [2] was > 5000.
In the case of `NCCCC[C@H](NC(=O)[C@H](CCCN=C(N)N)NC(=O)[C@H](CCCN=C(N)N)NC(=O)C1CCC(NC(=O)[C@H](CCCCN)NC(=O)[C@H](Cc2ccc(O)cc2)NC(=O)[C@H](CCCCN)NC(=O)[C@H](CCCCN)NC(=O)[C@@H](N)CCCN=C(N)N)CC1)C(N)=O` (stereo not given in full) (H-RKKYK[X1]RRK-NH2), the IC50 (CaM kinase II) is reported as > 200000 nM, the IC50 [1] is reported as 270 nM and the Ratio [2] is reported as > 741.
In the case of H-RKKYKFRRK-NH2, the IC50 (CaM kinase II) is reported as > 200000 nM, the IC50 [1] is reported as 150 nM and the Ratio [2] is reported as > 1330.
With H-RKKYKSRRK-NH2 [listing 1 of 2 here] the IC50 (CaM kinase II) was > 200000 nM and the Ratio [2] was > 1330.
With H-RKKYKDRRK-NH2 the IC50 (CaM kinase II) was > 200000 nM, the IC50 [1] was 610 nM and the Ratio [2] was > 328.
An IC50 [1] of 160 nM was found for H-RKKYKMRRK-NH2 [listing 1 of 2 here] in this work.
With `NCCCC[C@H](NC(=O)[C@H](CCCN=C(N)N)NC(=O)[C@H](CCCN=C(N)N)NC(=O)C1CCC(NC(=O)C2CCC(NC(=O)C3CCC(NC(=O)[C@H](CCCCN)NC(=O)[C@H](CCCCN)NC(=O)[C@@H](N)CCCN=C(N)N)CC3)CC2)CC1)C(N)=O` (stereo not given in full) (H-RKK[X1][X1][X1]RRK-NH2) the IC50 (CaM kinase II) was > 200000 nM and the Ratio [2] was > 10.
An IC50 [1] of 290 nM was found for H-RKKYKNRRK-NH2 [listing 1 of 2 here] in this work.
An IC50 [1] of 310 nM was found for H-RKKYKGRRK-NH2 [listing 1 of 2 here] in this work.
In the case of H-RKKYKNRRK-NH2 [listing 2 of 2 here], the IC50 (CaM kinase II) is reported as > 200000 nM and the Ratio [2] is reported as > 690.
For `NCCCC[C@H](NC(=O)[C@H](CCCN=C(N)N)NC(=O)[C@H](CCCN=C(N)N)NC(=O)C1CCC(NC(=O)C2CCC(NC(=O)[C@H](Cc3ccc(O)cc3)NC(=O)[C@H](CCCCN)NC(=O)[C@H](CCCCN)NC(=O)[C@@H](N)CCCN=C(N)N)CC2)CC1)C(N)=O` (stereo not given in full) (H-RKKY[X1][X1]RRK-NH2), the IC50 (CaM kinase II) was > 200000 nM, the IC50 [1] was 110 nM and the Ratio [2] was > 1820.
A Ratio [2] of 359 was found for `CC[C@@H](C)[C@H](NC(=O)[C@H](CCCCN)NC(=O)[C@H](Cc1ccc(O)cc1)NC(=O)[C@H](CCCCN)NC(=O)[C@H](CCCCN)NC(=O)[C@@H](N)CCCN=C(N)N)C(=O)N[C@@H](CCCN=C(N)N)C(=O)N[C@@H](CCCN=C(N)N)C(=O)N[C@@H](CCCCN)C(N)=O` in this work.
With `C[C@@H](O)[C@H](NC(=O)[C@H](CCCCN)NC(=O)[C@H](Cc1ccc(O)cc1)NC(=O)[C@H](CCCCN)NC(=O)[C@H](CCCCN)NC(=O)[C@@H](N)CCCN=C(N)N)C(=O)N[C@@H](CCCN=C(N)N)C(=O)N[C@@H](CCCN=C(N)N)C(=O)N[C@@H](CCCCN)C(N)=O` the IC50 (CaM kinase II) was > 200000 nM and the IC50 [1] was 730 nM.
With `NCCCC[C@H](NC(=O)[C@H](CCCN=C(N)N)NC(=O)[C@H](CCCN=C(N)N)NC(=O)[C@H](Cc1ccc(O)cc1)NC(=O)C1CCC(NC(=O)C2CCC(NC(=O)[C@H](CCCCN)NC(=O)[C@H](CCCCN)NC(=O)[C@@H](N)CCCN=C(N)N)CC2)CC1)C(N)=O` (stereo not given in full) (H-RKK[X1][X1]YRRK-NH2) the IC50 (CaM kinase II) was > 200000 nM and the Ratio [2] was > 67.
For H-RKKYKMRRK-NH2 [listing 2 of 2 here], the IC50 (CaM kinase II) was > 200000 nM and the Ratio [2] was > 1250.
An IC50 (CaM kinase II) of 16200 nM, an IC50 [1] of 290 nM and a Ratio [2] of 56 were found for H-RKKYKHRRK-NH2 in this work.
An IC50 (CaM kinase II) of 132000 nM, an IC50 [1] of 320 nM and a Ratio [2] of 413 were found for H-RKKYKLRRK-NH2 in this work.
In the case of H-RKKYKARRK-NH2, the IC50 (CaM kinase II) is reported as > 200000 nM, the IC50 [1] is reported as 420 nM and the Ratio [2] is reported as > 476.
With H-RKKYKQRRK-NH2 the IC50 (CaM kinase II) was > 200000 nM, the IC50 [1] was 300 nM and the Ratio [2] was > 667.
For H-RKKYKKRRK-NH2, the IC50 (CaM kinase II) was > 200000 nM, the IC50 [1] was 220 nM and the Ratio [2] was > 909.
In the case of H-RKKYKGRRK-NH2 [listing 2 of 2 here], the IC50 (CaM kinase II) is reported as > 200000 nM and the Ratio [2] is reported as > 645.
In the case of `NCCCC[C@H](NC(=O)[C@H](CCCN=C(N)N)NC(=O)[C@H](CCCN=C(N)N)NC(=O)C1CCC(NC(=O)[C@H](CCCCN)NC(=O)C2CCC(NC(=O)[C@H](CCCCN)NC(=O)[C@H](CCCCN)NC(=O)[C@@H](N)CCCN=C(N)N)CC2)CC1)C(N)=O` (stereo not given in full) (H-RKK[X1]K[X1]RRK-NH2), the IC50 (CaM kinase II) is reported as > 200000 nM, the IC50 [1] is reported as 20000 nM and the Ratio [2] is reported as > 10.
For H-RKKYKVRRK-NH2 [listing 1 of 2 here], the IC50 (CaM kinase II) was > 200000 nM and the Ratio [2] was > 556.
An IC50 [1] of 20000 nM was found for `N=C(N)NCCC[C@H](NC(=O)C1CCC(NC(=O)C2CCC(NC(=O)C3CCC(NC(=O)[C@H](CCCCN)NC(=O)[C@H](CCCCN)NC(=O)[C@@H](N)CCCNC(=N)N)CC3)CC2)CC1)C(=O)N[C@@H](CCCNC(=N)N)C(=O)N[C@@H](CCCCN)C(N)=O` (stereo not given in full) (H-RKK[X1][X1][X1]RRK-NH2) in this work.
An IC50 [1] of 360 nM was found for H-RKKYKVRRK-NH2 [listing 2 of 2 here] in this work.
For H-RKKYKPRRK-NH2, the IC50 (CaM kinase II) was > 200000 nM, the IC50 [1] was 120 nM and the Ratio [2] was > 1670.
An IC50 [1] of 150 nM was found for H-RKKYKSRRK-NH2 [listing 2 of 2 here] in this work.
An IC50 (CaM kinase II) of 26700 nM, an IC50 [1] of 200 nM and a Ratio [2] of 134 were found for H-RKKYKWRRK-NH2 in this work.
An IC50 [1] of 2970 nM was found for `N=C(N)NCCC[C@H](NC(=O)[C@H](CCCNC(=N)N)NC(=O)[C@H](Cc1ccc(O)cc1)NC(=O)C1CCC(NC(=O)C2CCC(NC(=O)[C@H](CCCCN)NC(=O)[C@H](CCCCN)NC(=O)[C@@H](N)CCCNC(=N)N)CC2)CC1)C(=O)N[C@@H](CCCCN)C(N)=O` (stereo not given in full) (H-RKK[X1][X1]YRRK-NH2) in this work.
